In brackets after ≈: the same amount, converted by molar mass.
Assays:
[1] = Solubility in common solvents, shaker method, HPLC; type: physicochemical
[2] = Plasma protein binding by ultracentrifugation/ultrafiltration; type: in vitro ADME, human; settings: 37 °C
[3] = cited from earlier work
[4] = Stability in rat plasma at 37 °C; type: in vitro ADME; settings: male, Sprague Dawley
[5] = Stability in human plasma at 37 °C; type: in vitro ADME
[6] = cited from earlier work; remark: listed apart in the source
[7] = Solution state pH stability in USP buffers at 37 °C; type: physicochemical; settings: for Degradation half-life t½: calculated from k
Procedure, shortened: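 Test compound (1 mg/mL acetonitrile stock) added 1:10 to 0.2 M USP buffers (n = 3) in amber vials. Buffers were HCl (pH 2), acid phthalate (pH 3–4), neutralized phthalate (pH 5), phosphate (pH 6–7) and borate (pH 8–10). Incubation at 37 °C, light-protected. Quantified by isocratic C18 HPLC-UV at 300 nm with warfarin IS. Log % remaining plotted against time; half-lives from first-order kinetics.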

Oc1ccc(/C=C/c2cc(O)cc(O)c2)cc1 [resveratrol, trans-3,5,4′-trihydroxystilbene]
Solubility ([1]; PEG-400, room temperature (25 °C), mean, n = 3): 373.85 mg/mL (≈ 1640 mM) | Solubility in words ([1]; water): not soluble | Bound fraction (%) ±standard deviation (n = 6) ([2]; human plasma spiked at 5 µg/mL): 98.2 ± 0.41% | Bound fraction (%) ±standard deviation (n = 6) ([2]; human plasma spiked at 12.5 µg/mL): 98.5 ± 0.23% | Bound fraction (%) ±standard deviation (n = 6) ([2]; human plasma spiked at 25 µg/mL): 98.3 ± 0.33% | Plasma protein binding (mean) ([2]; human plasma, over 5, 12.5 and 25 µg/mL): 98% | fraction unbound at 30 min ([2]; human, human plasma, Plasma protein binding (mean), over 5, 12.5 and 25 µg/mL): 0.017 | pKa1 [3]: 8.8 | pKa2 [3]: 9.8 | pKa3 [3]: 11.4 | half-life at 50 µg/mL [4]: 25 h | half-life at 50 µg/mL [5]: 54 h | Water solubility [6]: 0.05 mg/mL | Original concentration remaining ([7]; acidic and neutral conditions, at 193 h): More than 70% | Degradation rate constant k ([7]; pH 2, hydrochloric acid buffer 0.2 M): 0.000506 h⁻¹ | Degradation rate constant k ([7]; pH 3, acid phthalate buffer 0.2 M): 0.000353 h⁻¹ | Degradation rate constant k ([7]; pH 4, acid phthalate buffer 0.2 M): 0.000151 h⁻¹ | Degradation rate constant k ([7]; pH 5, neutralized phthalate buffer 0.2 M): 0.00011 h⁻¹ | Degradation rate constant k ([7]; pH 6, phosphate buffer 0.2 M): 0.000147 h⁻¹ | Degradation half-life t½ ([7]; pH 6, phosphate buffer 0.2 M): 195.5 days | Degradation rate constant k ([7]; pH 7, phosphate buffer 0.2 M): 0.00247 h⁻¹ | Resveratrol remaining ([7]; pH 8, 9 or 10, at 50 and 80 h): Less than 2% | Degradation rate constant k ([7]; pH 8, borate buffer 0.2 M): 0.0488 h⁻¹ | Degradation rate constant k ([7]; pH 9, borate buffer 0.2 M): 0.4000 h⁻¹ | Degradation half-life t½ ([7]; pH 9, borate buffer 0.2 M): 0.0722 days | Degradation rate constant k ([7]; pH 10, borate buffer 0.2 M): 0.0335 h⁻¹
